This is an account of results in ChEMBL document CHEMBL1143188, “5-Aryl-imidazolin-2-ones as a scaffold for potent antioxidant and memory-improving activity” (Bioorg Med Chem Lett, 2008).

Active and inactive are the calls of the source. The rule behind the calls is not given here.

For one data set, the system named is Brain. Description: Inhibition of lipid peroxidation in Wistar rat brain homogenates by TBARS assay. Format: functional, tissue-based. Summed up: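 Male Wistar rat brain homogenate autooxidized at 37 °C for 30 min with or without compound. Lipid peroxidation read by a modified thiobarbituric acid (TBARS) test; IC50 derived.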
Data set [1] has as its system Rattus norvegicus. Description: Memory improving activity in rat passive avoidance model assessed as effect on cycloheximide-induced amnesia at 0.1 mg/kg, po. It counts as functional, organism-based. Also noted: dose 0.1 mg/kg. Put shortly:
(§1)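 Passive avoidance: one day after training, compound (0.1–30 mg/kg) or vehicle given orally 30 min before a retention trial. Read-out was latency to move from the light to the dark room; minimum effective dose (MED) reported.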

Data set [2] has as its system Rattus norvegicus. Description: Memory improving activity in po dosed rat passive avoidance model assessed as effect on cycloheximide-induced amnesia. It counts as functional. The settings on record: read-out: MED. Put shortly: as §1
The nature of data set [3]: DPPH radical scavenging activity at 100 uM relative to control. Format: ADME. Put shortly: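 DPPH 100 μM in ethanol; compound added in ethanol to a final 100 μM; optical density read; scavenging expressed as a percentage of the optical density of a control with excess vitamin C.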
The subject of data set [4] is Rattus norvegicus. In words: Toxicity in po dosed rat. It counts as organism-based. As to conditions: in vivo.

With `Cc1[nH]c(=O)n(C2CCCCC2)c1-c1ccc(OCCC(C)C)cc1`, the IC50 – broadly, the midpoint of a concentration-inhibition curve – in the data set on Brain was found to be 7.2 µM. Besides, in the data set with Rattus norvegicus [1], the outcome was inactive.
In the case of `CCCCCc1ccc(-c2c(C)[nH]c(=O)n2C2CCCCC2)cc1`, the IC50 in the data set with Brain turned out to be 10.6 µM.
In the case of `CCCc1ccc(-c2c(C)[nH]c(=O)n2C)cc1`, inhibition with Brain was half-maximal at 21.5 µM (IC50).
The compound `CCCCCCc1ccc(-c2c(C)[nH]c(=O)n2C2CCCCC2)cc1` showed an IC50 with Brain of 13.7 µM.
In turn, `CCCc1ccc(-c2c(C)[nH]c(=O)n2C2CCCCC2)cc1` gave an IC50 with Brain of 13.9 µM.
In the data set with Brain, `Cc1[nH]c(=O)n(C2CCCCC2)c1-c1ccc(C2CCCCC2)cc1` gave an IC50 of 28.9 µM.
For the compound `CCCCCCc1ccc(-c2c(C)[nH]c(=O)n2C)cc1`, the midpoint of inhibition in the data set on Brain, the IC50, lay at 9 µM. Also, in the data set on Rattus norvegicus [2], the minimal effective dose was 0.3 mg/kg.
For the compound `CCCCc1ccc(-c2c(C)[nH]c(=O)n2CCCC)cc1`, the IC50 in the data set with Brain turned out to be 12 µM.
`Cc1[nH]c(=O)n(C2CCCCC2)c1-c1ccc(OC(C)C)cc1` showed an IC50 with Brain of 13 µM.
On to `CCCCCCCOc1ccc(-c2c(C)[nH]c(=O)n2C2CCCCC2)cc1`, for which, in the data set on Brain, the IC50 is 11.6 µM.
In the data set on Brain, `CCCCCCCCCCCCc1ccc(-c2c(C)[nH]c(=O)n2C2CCCCC2)cc1` gave an IC50 greater than 100 µM.
The same measure, in the same setting: the result for `CCCCCCCCCCCCc1ccc(-c2c(C)[nH]c(=O)n2C)cc1` reads 13 µM.
In turn, `CCCCCCCCOc1ccc(-c2c(C)[nH]c(=O)n2C2CCCCC2)cc1` gave an IC50 in the data set with Brain of 8.5 µM. The minimal effective dose in the data set on Rattus norvegicus [2] was determined as 30 mg/kg.
The compound `CCCCCCCCCCc1ccc(-c2c(C)[nH]c(=O)n2C2CCCCC2)cc1` gave an IC50 in the data set on Brain of 27 µM.
`Cc1[nH]c(=O)n(C)c1-c1ccccc1` displayed a half-maximal inhibitory concentration (IC50) in the data set with Brain greater than 100 µM.
`Cc1[nH]c(=O)n(C)c1-c1ccc(OC(C)C)cc1` had a concentration for half-maximal inhibition (IC50) with Brain of 20.4 µM.
In the data set with Brain, `CCCCCCOc1ccc(-c2c(C)[nH]c(=O)n2C)cc1` had an IC50 of 7.3 µM. Further, in the data set on Rattus norvegicus [1], the result was inactive.
`Cc1[nH]c(=O)n(C2CCCCC2)c1-c1ccc(OCc2ccccc2)cc1`: in the data set on Brain, the IC50 worked out at 8.3 µM. For the same compound, the minimal effective dose in the data set with Rattus norvegicus [2] came to 0.1 mg/kg.
Regarding `CCCCCCCCCCCCCCc1ccc(-c2c(C)[nH]c(=O)n2C)cc1`, half-maximal inhibition with Brain (IC50) was put at 43.8 µM.
In the data set on Brain, `Cc1[nH]c(=O)n(C2CCCCC2)c1-c1ccc(Oc2ccccc2)cc1` registered an IC50 of 7.9 µM. Moreover, the minimal effective dose in the data set with Rattus norvegicus [2] turned out to be 0.1 mg/kg.
Consider `CCCCOc1ccc(-c2c(C)[nH]c(=O)n2C)cc1`, for which, in the data set on Brain, the 50% inhibitory concentration (IC50) turned out to be 5.1 µM. Besides, in the data set on Rattus norvegicus [2], the minimal effective dose came to 0.3 mg/kg.
As for `CCCCCCCCCCCCCCCCCCOc1ccc(-c2c(C)[nH]c(=O)n2C2CCCCC2)cc1`, the concentration for half-maximal inhibition (IC50) in the data set with Brain is greater than 100 µM.
As for `CCCCc1ccc(-c2c(C)[nH]c(=O)n2Cc2ccccc2)cc1`, half-maximal inhibition with Brain (IC50) was put at 12.4 µM. The compound further yielded an Activity in data set [3] of 59%.
In turn, `Cc1[nH]c(=O)n(C2CCCCC2)c1-c1ccc(-c2ccccc2)cc1` returned an IC50 in the data set with Brain of 10.9 µM. The minimal effective dose with Rattus norvegicus [2] is 0.1 mg/kg.
`CCCCc1ccc(-c2c(CC)[nH]c(=O)n2C)cc1` registered a half-inhibitory concentration (IC50) in the data set with Brain of 13.9 µM.
Take `Cc1[nH]c(=O)n(C)c1-c1ccc(OCc2ccccc2)cc1`: the IC50 in the data set with Brain worked out at 6.7 µM. Also, the result with Rattus norvegicus [1] was inactive.
Take `CCCCCCCCCCOc1ccc(-c2c(C)[nH]c(=O)n2C)cc1`: in the data set on Brain, the IC50 stood at 6.9 µM. Besides, the minimal effective dose in the data set with Rattus norvegicus [2] worked out at 0.1 mg/kg.
With `CCCCCc1ccc(-c2c(C)[nH]c(=O)n2C)cc1`, the IC50 with Brain worked out at 5.9 µM.
For the compound `CCCCCOc1ccc(-c2c(C)[nH]c(=O)n2C)cc1`, the concentration for half-maximal inhibition (IC50) in the data set with Brain amounted to 4.5 µM. The result in the data set on Rattus norvegicus [1] was inactive.
Regarding `CCCCCCCCCCCCCCCCCCOc1ccc(-c2c(C)[nH]c(=O)n2C)cc1`, in the data set on Brain, the IC50 is greater than 100 µM.
In the data set on Brain, `Cc1[nH]c(=O)n(C2CCCCC2)c1-c1ccccc1OC(C)C` returned an IC50 of 21.5 µM.
In the data set with Brain, `COc1ccc(-c2c(C)[nH]c(=O)n2C2CCCCC2)cc1` had an IC50 of 20.4 µM.
Regarding `CCCCc1ccc(-c2c(C)[nH]c(=O)n2C)cc1`, the IC50 in the data set with Brain was found to be 10.7 µM. Further, the Activity is 98% in data set [3] and greater than 1000 mg/kg in the data set on Rattus norvegicus [4]. Also, in the data set on Rattus norvegicus [2], the minimal effective dose was 0.1 mg/kg.
In the case of `Cc1[nH]c(=O)n(C)c1-c1ccc(C2CCCCC2)cc1`, the IC50 in the data set with Brain was 10 µM. For the same compound, the minimal effective dose in the data set with Rattus norvegicus [2] is 0.1 mg/kg. The compound further had an Activity with Rattus norvegicus [4] greater than 1000 mg/kg.
`CCCCCCCc1ccc(-c2c(C)[nH]c(=O)n2C2CCCCC2)cc1`: 8.7 µM corresponded to half-maximal inhibition with Brain (IC50).
Regarding `Cc1ccc(-c2c(C)[nH]c(=O)n2C)cc1`, the IC50 in the data set with Brain is 85.3 µM.
In turn, `CCCCCOc1ccc(-c2c(C)[nH]c(=O)n2C2CCCCC2)cc1` showed a concentration for half-maximal inhibition (IC50) in the data set with Brain of 9.1 µM. For the same compound, in the data set with Rattus norvegicus [1], the result was inactive.
Take `Cc1[nH]c(=O)n(C2CCCCC2)c1-c1ccccc1`: in the data set on Brain, the IC50 came out at 47.6 µM.
`CCCCCCOc1ccc(-c2c(C)[nH]c(=O)n2C2CCCCC2)cc1` yielded an IC50 in the data set with Brain of 8.5 µM. The outcome in the data set with Rattus norvegicus [1] was inactive.
Compound `CCCCc1ccc(-c2c(C)[nH]c(=O)n2-c2ccccc2)cc1` gave a 50% inhibitory concentration (IC50) in the data set with Brain of 16.6 µM.
For `Cc1[nH]c(=O)n(C2CCCCC2)c1-c1cccc(OC(C)C)c1`, in the data set with Brain, the IC50 came to 10.4 µM.
`CCCCCCCCc1ccc(-c2c(C)[nH]c(=O)n2C2CCCCC2)cc1` gave an IC50 in the data set with Brain of 10.3 µM.
Take `CCCCOc1ccc(-c2c(C)[nH]c(=O)n2C2CCCCC2)cc1`: half-maximal inhibition in the data set on Brain (IC50) required 13.9 µM. The compound further showed an Activity in data set [3] of 88%.
In the data set with Brain, `CCCCCCCCCCCCOc1ccc(-c2c(C)[nH]c(=O)n2C2CCCCC2)cc1` showed an IC50 of 52.4 µM.
Turning to `CCCCc1ccc(-c2c(C)[nH]c(=O)n2C2CCCCC2)cc1`, inhibition in the data set on Brain was half-maximal at 27.1 µM (IC50).
Compound `CCCCc1ccc(-c2c(C)[nH]c(=O)n2C(C)C)cc1` came in with an IC50 with Brain of 10.7 µM. The same compound had an Activity in data set [3] of 78%.
In turn, `CCCCCCCCCCCCCCCCCCc1ccc(-c2c(C)[nH]c(=O)n2C2CCCCC2)cc1` displayed an IC50 in the data set on Brain greater than 100 µM.
With `CCCCCCCCOc1ccc(-c2c(C)[nH]c(=O)n2C)cc1`, the half-maximal inhibitory concentration (IC50) with Brain came to 4 µM. Also, the minimal effective dose with Rattus norvegicus [2] came out at 30 mg/kg.
Consider `CCCCCCCCCCCCCCCCCCc1ccc(-c2c(C)[nH]c(=O)n2C)cc1`, for which, in the data set on Brain, the IC50 was greater than 100 µM.
For `Cc1[nH]c(=O)n(C)c1-c1ccc(CC(C)C)cc1`, it took 7.8 µM to reach half-maximal inhibition in the data set with Brain (IC50). Moreover, the minimal effective dose in the data set with Rattus norvegicus [2] worked out at 30 mg/kg.
`Cc1[nH]c(=O)n(C2CCCCC2)c1-c1ccc(CC(C)C)cc1` had an IC50 in the data set with Brain of 10.9 µM.
The compound `Cc1[nH]c(=O)n(C)c1-c1ccc(OCCC(C)C)cc1` had an IC50 in the data set on Brain of 6.6 µM. The result in the data set on Rattus norvegicus [1] was inactive.
In the data set on Brain, `Cc1[nH]c(=O)n(C)c1-c1ccc(C(C)(C)C)cc1` returned a half-maximal inhibitory concentration (IC50) of 8.4 µM.
In turn, `CCCCCCCc1ccc(-c2c(C)[nH]c(=O)n2C)cc1` had an IC50 in the data set with Brain of 8.4 µM. Besides, in the data set on Rattus norvegicus [2], the minimal effective dose came to 30 mg/kg.
For the compound `CCCCCCCOc1ccc(-c2c(C)[nH]c(=O)n2C)cc1`, half-maximal inhibition in the data set with Brain (IC50) required 5.7 µM. The result in the data set on Rattus norvegicus [1] was inactive.
With `CCCCn1c(-c2ccccc2)c(C)[nH]c1=O`, in the data set on Brain, the half-maximal inhibitory concentration (IC50) was greater than 100 µM.
`CCCCCCCCCCCCCCc1ccc(-c2c(C)[nH]c(=O)n2C2CCCCC2)cc1` had an IC50 in the data set on Brain greater than 100 µM.
Regarding `CCCCCCCCCCc1ccc(-c2c(C)[nH]c(=O)n2C)cc1`, the midpoint of inhibition in the data set with Brain, the IC50, lay at 7.9 µM. Also, the minimal effective dose in the data set with Rattus norvegicus [2] stood at 0.3 mg/kg.
`CCCCCCCCCCCCOc1ccc(-c2c(C)[nH]c(=O)n2C)cc1` showed an IC50 in the data set with Brain of 9.7 µM. Further, the minimal effective dose in the data set on Rattus norvegicus [2] was determined as 0.1 mg/kg.
For the compound `COc1ccc(-c2c(C)[nH]c(=O)n2C)cc1`, the IC50 in the data set with Brain was found to be 147 µM.
Regarding `CCCCCCCCc1ccc(-c2c(C)[nH]c(=O)n2C)cc1`, half-maximal inhibition in the data set on Brain (IC50) was put at 19.4 µM.
In turn, `Cc1[nH]c(=O)n(C)c1-c1ccc(Oc2ccccc2)cc1` gave an IC50 in the data set with Brain of 8.1 µM. Further, the outcome in the data set on Rattus norvegicus [1] was inactive.
With `Cc1[nH]c(=O)n(C)c1-c1ccc(-c2ccccc2)cc1`, the half-inhibitory concentration (IC50) in the data set with Brain amounted to 6.3 µM. In the data set on Rattus norvegicus [2], the minimal effective dose turned out to be 0.3 mg/kg. In addition, the Activity with Rattus norvegicus [4] was greater than 1000 mg/kg.
In the case of `CCCCCCCCCCOc1ccc(-c2c(C)[nH]c(=O)n2C2CCCCC2)cc1`, the IC50 in the data set on Brain was 10.5 µM. Further, in the data set on Rattus norvegicus [2], the minimal effective dose amounted to 0.1 mg/kg.
